The list is not random: actives were taken first. Their share in the collection is about 4.2%.
hERG protect – hERG rescue from dofetilide block, primary screen, cell-based, CHO-hERG, FluxOR thallium flux, dofetilide IC70. Voltage-gated inwardly rectifying potassium channel KCNH2 (Homo sapiens), Q12809. dofetilide IC70 present. activation (rescue from dofetilide block), less the hit threshold, % at 10 µM. 0.51% of 310,000 active;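 active = activation above the mean of controls blocked by dofetilide plus 5 SD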;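 note: thallium influx through hERG after potassium depolarization seen as dye fluorescence rise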
KCNQ1 act – potentiators or activators of KCNQ1 channel, primary screen, cell-based, thallium flux, high-throughput | Potassium voltage-gated channel subfamily KQT member 1 (Homo sapiens), P51787 | CHO-K1 KCNQ1, thallium flux FluxOR fluorescence; active compounds read high | B-score at 10 µM | 0.35% of 310,000 active | AID 2648, 2010;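 active = fluorescence ratio B-score, a plate-corrected score, at least three library SD, with initial intensity B-score within 5 SD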
Target sequence (P51787 whole entry, looked up): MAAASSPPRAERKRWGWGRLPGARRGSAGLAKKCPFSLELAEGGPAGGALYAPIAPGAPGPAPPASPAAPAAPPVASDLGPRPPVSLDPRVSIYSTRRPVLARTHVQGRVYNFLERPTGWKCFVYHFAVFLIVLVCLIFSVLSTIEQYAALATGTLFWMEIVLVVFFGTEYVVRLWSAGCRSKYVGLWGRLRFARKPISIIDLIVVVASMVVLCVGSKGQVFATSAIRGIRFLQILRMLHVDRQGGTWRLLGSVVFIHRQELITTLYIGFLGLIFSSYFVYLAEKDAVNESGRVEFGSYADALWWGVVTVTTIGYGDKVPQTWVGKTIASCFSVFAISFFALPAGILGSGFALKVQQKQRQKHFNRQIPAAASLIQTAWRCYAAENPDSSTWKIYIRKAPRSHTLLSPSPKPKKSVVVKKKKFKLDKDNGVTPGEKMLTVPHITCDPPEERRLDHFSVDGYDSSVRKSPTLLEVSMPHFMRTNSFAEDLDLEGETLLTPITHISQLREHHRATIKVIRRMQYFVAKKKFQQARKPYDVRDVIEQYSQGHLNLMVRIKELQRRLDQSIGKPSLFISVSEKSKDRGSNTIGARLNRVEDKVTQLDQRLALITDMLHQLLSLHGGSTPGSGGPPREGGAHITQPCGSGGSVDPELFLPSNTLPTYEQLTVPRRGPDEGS
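assay system = KCNQ1-transfected CHO-K1 cells | medium = assay buffer with matched DMSO | probe or stimulus = depolarizing K+/Tl+ stimulus, K2SO4 and Tl2SO4 each 12.5 mM in 5x stock | dosing = single dose | incubation = dye 90 min, compound 20 min, room temperature | detection = kinetic FluxOR fluorescence, 10 s baseline plus 110 s post-stimulus | evaluation = ratio B score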
KCC2 mod – KCC2 cotransporter modulators, thallium flux, primary screen, cell-based, HEK293 KCC2, FluoZin-2 fluorescence, MLSMR. AID 1456, 2008. KCC2 cells, thallium flux FluoZin-2 fluorescence. B-score of Tl+ flux slope (higher = more flux/activation; lower = inhibition) at 10 µM. Solute carrier family 12 member 5 (Homo sapiens), Q9H2X9. 2.2% of 190,000 active;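 active = thallium flux slope and its plate-corrected score both differing from the plate sample mean at a set confidence after two filtering rounds, in either direction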;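 note: slope of fluorescence scaled to starting intensity during 10 to 20 s after thallium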
SUMO Mot1 rescue – yeast Mot1-301 growth rescue at high temperature, primary screen, SUMOylation pathway inhibitor project, S. cerevisiae, ATP luminescence, 38.5C; S. cerevisiae Mot1-301 growth rescue; percent above DMSO median, 100 means doubled; growth rescue, % at 18.8 µM; 1% of 320,000 active; AID 2716, 2010;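 active = every valid replicate shows activation above 250% relative to neutral control wells; inactive = the rest, any valid replicate at or below 250%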;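 note: OY570 slx delta 5 strain wells were the positive control but not used for scaling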
AI-2 QS mod – Vibrio harveyi AI-2 quorum sensing modulators, primary screen, JMH597 strain, luminescence/OD600 ratio | Vibrio harveyi JMH597 AI-2 luminescence/OD600 ratio, 9 h; active compounds read low; strain lacks LuxN and CqsS sensors; 0 = neutral-control median | activity change, % at 7.5 µM | 0.4% of 300,000 active | AID 2094, 2009; in the data active = activity change below about -75%, passing the limit was not always enough;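 note: luminescence divided by OD600 gain over 9 h not by final OD600 alone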
KCNQ1 inh – inhibitors of human KCNQ1 channel, primary screen, cell-based, thallium flux, high-throughput; CHO-K1 KCNQ1, FluxOR thallium flux fluorescence; active compounds read high; B-score at 10 µM; 1.3% of 310,000 active; AID 2642, 2010;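 active = compounds whose thallium flux B-score, printed positive for inhibition, exceeds three library SD while starting fluorescence stays within three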;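 note: channel opened by potassium depolarization with thallium stimulus after 20 min compound exposure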
KCNQ1 inh valid – KCNQ1 potassium channel inhibitors, confirmation, cell-based, Tl flux, duplicate | shares compounds with KCNQ1 inh | KCNQ1 cell line, FluxOR thallium flux fluorescence | 93% of 1,600 active | inhibition, % at 10 µM;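 active = primary screen active, with duplicate mean exceeding buffer control mean plus 3 SD of buffer wells, cut at about 28% in these data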;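 note: 0% = buffer control ratio and 100% = XE991 inhibitor control ratio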
CHO KCNQ1 ctr – thallium flux effects in parental CHO cells, counter-screen for KCNQ1 inhibitor project, cell-based, Tl flux; shares compounds with KCNQ1 inh; parental CHO-K1, FluxOR thallium flux fluorescence ratio; active compounds read low; zero means no signal rise above baseline; fluorescence ratio (Tl flux) at 10 µM; 21% of 1,600 active; AID 588366, 2011;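 active = mean of duplicate thallium-flux fluorescence ratios in parental host cells more than 5 SD below the buffer control mean, cut at about 0.38 in these data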;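 note: ratio is peak minus minimum fluorescence divided by baseline fluorescence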
KCNQ1 APC inh – KCNQ1 channel inhibitors, confirmation, orthogonal assay, cell-based, automated electrophysiology. shares compounds with KCNQ1 inh. KCNQ1-CHO cells, automated patch clamp current. calls only at 10 µM. 20% of 490 active;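 active = KCNQ1 current drop exceeding 3 SD of negative control wells, seen in both duplicate runs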;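 note: steady state current during a 2 s step from -80 to +40 mV; negative values mean current inhibition and positive values mean potentiation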
KCNQ2 spec – KCNQ2 channel inhibition, selectivity assay for KCNQ1 inhibitor project, cell-based | shares compounds with KCNQ1 inh | KCNQ2 cells, FluxOR thallium flux fluorescence | inhibition, % at 10 µM | 71% of 1,600 active | AID 651746, 2012;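 active = mean percent inhibition of the KCNQ2 thallium signal more than 5 SD above the buffer-only control wells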;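 note: KCNQ2 expressed in CHO cells; 0% = buffer control wells and 100% = XE-991 inhibitor control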
KCNQ1 KCNE1 spec – KCNQ1/KCNE1 channel inhibition, selectivity assay for KCNQ1 inhibitor project, CHO-K1 cells, thallium flux, FluxOR. shares compounds with KCNQ1 inh. FluxOR thallium flux fluorescence. inhibition, % at 10 µM. 77% of 1,600 active;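 active = mean percent inhibition of duplicate wells above the buffer-only control mean plus 3 SD of those controls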;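 note: 0% = buffer only wells and 100% = XE-991 inhibitor control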
Yeast Mot1 SUMO – growth restoration of Mot1-301 yeast on galactose, dose response, SUMO pathway inhibitor project, whole organism, S. cerevisiae, ATP luminescence, cherry-picked samples; S. cerevisiae Mot1-301 galactose growth, 24 h; -100 = growth of slx-deleted rescue strain; 2,300 tested, under 10 active; growth activity, percent, % at 42 µM; shares compounds with SUMO Mot1 rescue;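 active = Signal drops as the depositor expects, and the fitted half-maximal dose is no more than ten times the top valid tested dose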;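 note: more negative values mean stronger growth rescue toward the control strain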
* marks the source's active call; other numbers are inactive results; i = inactive; ? = inconclusive; nt = no result shown; + = active, no number.

SMILES	hERG protect	KCNQ1 act	KCC2 mod	SUMO Mot1 rescue	AI-2 QS mod	KCNQ1 inh	Yeast Mot1 SUMO	others
CCC(CC)NC(=O)c1oc2ccccc2c1COc1ccccc1	-8	i	0.5	518*	0	i	0
CC(NC(=O)CCc1nnc(-c2ccc(-c3ccccc3)cc2)o1)c1nc2ccccc2[nH]1 (stereo not given)	-16	i	-2	452*	8	i	0
CCOC(=O)c1c(NC(=O)C(C)OC(=O)c2ccc(NC(=O)CC#N)cc2)sc2c1CCCC2 (stereo not given)	-12	i	nt	14	15	8*	nt	KCNQ1 inh valid=104*;CHO KCNQ1 ctr=0.44;KCNQ1 APC inh=i;KCNQ2 spec=91%*;KCNQ1 KCNE1 spec=187%*
O=C(Nc1ccc(F)cc1F)c1ccco1	-7	i	-0.1	-13	17	i	nt
COc1ccc(/C=N\NC(=O)c2cc(OCC(F)(F)F)ccc2OCC(F)(F)F)cc1	-6	i	0.97	797*	28	i	0
O=C(Cn1sc2ccccc2c1=O)NC12CC3CC(CC(C3)C1)C2	-7	i	-0.26	387*	15	i	4
C[C@@]12C(=O)Nc3ccc(Br)cc3C(=O)N1[C@H]1c3ccccc3OC[C@@H]1[C@@H]2c1ccccc1	nt	nt	nt	+	nt	nt	-1
CC(C)CC(=O)Nc1cccc(-c2csc(-c3ccccc3)n2)c1	-12	i	nt	-2	23	18*	nt	KCNQ1 inh valid=148*;CHO KCNQ1 ctr=0.35*;KCNQ2 spec=i;KCNQ1 KCNE1 spec=+
O=C1CSC(c2ccc(F)c(F)c2)N1c1ccccc1F (stereo not given)	-2	i	nt	891*	33	i	0
COc1ccc([C@H]2CC(=O)C=C(c3cc(OC)ccc3OC)C2)cc1	nt	nt	nt	-15	nt	nt	nt
Cc1ccc2cc(CN(CCN(C)C)C(=S)Nc3ccccc3)c(=O)[nH]c2c1C	12*	i	-0.37	2	11	7*	nt	KCNQ1 inh valid=56*;CHO KCNQ1 ctr=0.51;KCNQ2 spec=i;KCNQ1 KCNE1 spec=86%*
CC1CC(C)CN(C(=O)COC(=O)c2ccc(S(=O)(=O)N(C)c3ccccc3)cc2)C1 (stereo not given)	nt	nt	nt	8	nt	nt	nt
O=C(N/N=C/c1ccc([N+](=O)[O-])s1)C(O)c1ccccc1 (stereo not given)	-14	i	0.79	-10	?	i	nt
CC1(c2ccc([N+](=O)[O-])cc2)NC(=O)N(CC(=O)Nc2ccc(N3CCCCC3)cc2)C1=O (stereo not given)	-14	i	nt	3	-46	i	nt
CN1CCN(C(=S)NC(=O)/C=C/c2ccccc2)CC1	-12	i	-0.82	6	13	i	nt
COc1ccc(S(=O)(=O)N(C)c2ccc(C(=O)N3CCC(C(N)=O)CC3)cc2)cc1	-2	i	-0.72	-15	10	i	nt
CC(C(=O)N1CCN(C(=O)c2ccco2)CC1)n1sc2ccccc2c1=O (stereo not given)	-8	i	nt	380*	2	i	1
O=S(=O)(c1ccc(Cl)cc1)N1CCC(n2cnc3cc(C(F)(F)F)ccc32)CC1	-18	i	0.4	14	14	i	nt
COc1ccc(C2=Nn3c(nnc3-c3ccco3)SC2)cc1	-12	i	-0.59	533*	48	i	-1
CC(C)C(NC(=S)Nc1ccccc1)C(=O)O (stereo not given)	-10	i	0.77	956*	38	i	-1
Cn1c(=O)c2c(ncn2CC(=O)N2CCCCCC2)n(C)c1=O	-14	i	1	+	1	i	0
Nc1cc(=O)[nH]c(SCC(=O)NC2CCCCCCC2)n1	nt	nt	nt	-4	nt	nt	nt
CC(=O)N1CCc2cc(S(=O)(=O)NCCC3=CCCCC3)ccc21	-5	i	nt	+	-6	i	0
COc1ccc(-c2nc(/C=C3\C(C)=Nc4ccccc43)c(O)o2)cc1	-17	i	0.85	12	23	i	nt
O=C([O-])c1ccccc1-[n+]1c(-c2ccccc2)cc(-c2ccccc2)cc1-c1ccccc1	-14	i	nt	-6	8	i	nt
SMILES	hERG protect	KCNQ1 act	KCC2 mod	SUMO Mot1 rescue	AI-2 QS mod	KCNQ1 inh	Yeast Mot1 SUMO	others
Cc1sc(NC(=S)NC(=O)C(C)(C)C)c(C(N)=O)c1C	-12	i	nt	-2	22	i	nt
O=C(c1cc(COc2c(F)cccc2F)on1)N1CCC(c2ccccc2F)C1 (stereo not given)	-14	i	-3	-16	-3	i	nt
COc1ccc2c(Cl)c(C(=O)NN3CCN(C)CC3)sc2c1	-17	i	-0.92	587*	31	i	-1
O=C(Nc1cc(Cl)ccc1Cl)c1ccco1	-7	i	nt	7	0	i	nt
COc1ccc(-c2cn(-c3ccc(C)cc3C)c(=O)[nH]2)cc1OC	-10	i	-0.12	-10	1	i	nt
CC(C)CCn1c(=O)c2ccccc2c2ccccc2c1=O	-9	i	nt	+	12	6*	0
CC(C)(C)P(=O)(CO)c1ccccc1 (stereo not given)	-11	i	-0.028	6	19	i	nt

Screening results from PubChem.
